Assay results: ChEMBL document CHEMBL1781959, “Synthesis and in vitro antitumor activity of substituted quinazoline and quinoxaline derivatives: search for anticancer agent” (Eur J Med Chem, 2011)

What was measured:
Format in all cases: functional
SF-268 = assay: Anticancer activity against human SF268 cells assessed as cell growth promotion at 10^-5 M after 48 hrs by SRB assay relative to control
SF-295 = assay: Anticancer activity against human SF295 cells assessed as cell growth promotion at 10^-5 M after 48 hrs by SRB assay relative to control
SF-539 = assay: Anticancer activity against human SF539 cells assessed as cell growth promotion at 10^-5 M after 48 hrs by SRB assay relative to control
U-251 = assay: Anticancer activity against human U251 cells assessed as cell growth promotion at 10^-5 M after 48 hrs by SRB assay relative to control
LOX IMVI = assay: Anticancer activity against human LOXIMVI cells assessed as cell growth promotion at 10^-5 M after 48 hrs by SRB assay relative to control
Malme-3M = assay: Anticancer activity against human MALME-3M cells assessed as cell growth promotion at 10^-5 M after 48 hrs by SRB assay relative to control
CCRF-CEM = assay: Anticancer activity against human CCRF-CEM cells assessed as cell growth promotion at 10^-5 M after 48 hrs by SRB assay relative to control
SK-MEL-28 = assay: Anticancer activity against human SK-MEL-28 cells assessed as cell growth promotion at 10^-5 M after 48 hrs by SRB assay relative to control
UACC-257 = assay: Anticancer activity against human UACC257 cells assessed as cell growth promotion at 10^-5 M after 48 hrs by SRB assay relative to control
UACC-62 = assay: Anticancer activity against human UACC62 cells assessed as cell growth promotion at 10^-5 M after 48 hrs by SRB assay relative to control
IGROV-1 = assay: Anticancer activity against human IGROV1 cells assessed as cell growth promotion at 10^-5 M after 48 hrs by SRB assay relative to control
OVCAR-3 = assay: Anticancer activity against human OVCAR3 cells assessed as cell growth promotion at 10^-5 M after 48 hrs by SRB assay relative to control
OVCAR-5 = assay: Anticancer activity against human OVCAR5 cells assessed as cell growth promotion at 10^-5 M after 48 hrs by SRB assay relative to control
NCI/ADR-RES = assay: Anticancer activity against human NCI/ADR-RES cells assessed as cell growth promotion at 10^-5 M after 48 hrs by SRB assay relative to control
786-0 = assay: Anticancer activity against human 786-0 cells assessed as cell growth promotion at 10^-5 M after 48 hrs by SRB assay relative to control
CAKI-1 = assay: Anticancer activity against human Caki1 cells assessed as cell growth promotion at 10^-5 M after 48 hrs by SRB assay relative to control
SN12C = assay: Anticancer activity against human SN12C cells assessed as cell growth promotion at 10^-5 M after 48 hrs by SRB assay relative to control
PC-3 = assay: Anticancer activity against human PC3 cells assessed as cell growth promotion at 10^-5 M after 48 hrs by SRB assay relative to control
MCF7 = assay: Anticancer activity against human MCF7 cells assessed as cell growth promotion at 10^-5 M after 48 hrs by SRB assay relative to control
HL-60(TB) = assay: Anticancer activity against human HL-60(TB) cells assessed as cell growth promotion at 10^-5 M after 48 hrs by SRB assay relative to control
Procedure, shortened: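 NCI-60 single-dose screen: compound at 10^-5 M, 48 h at 37 °C, 5% CO2; cells grown in RPMI 1640 with 5% FBS and 2 mM L-glutamine, pre-incubated 24 h before dosing. Adherent cells fixed with cold TCA; endpoint is sulforhodamine B protein staining. Percent growth of treated cells is reported relative to untreated control.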

K562 = assay: Anticancer activity against human K562 cells assessed as cell growth promotion at 10^-5 M after 48 hrs by SRB assay relative to control
MDA-MB-231 = assay: Anticancer activity against human MDA-MB-231 cells assessed as cell growth promotion at 10^-5 M after 48 hrs by SRB assay relative to control
MDA-MB-468 = assay: Anticancer activity against human MDA-MB-468 cells assessed as cell growth promotion at 10^-5 M after 48 hrs by SRB assay relative to control
SR = assay: Anticancer activity against human SR cells assessed as cell growth promotion at 10^-5 M after 48 hrs by SRB assay relative to control
A549 = assay: Anticancer activity against human A549 cells assessed as cell growth promotion at 10^-5 M after 48 hrs by SRB assay relative to control
HOP-62 = assay: Anticancer activity against human HOP62 cells assessed as cell growth promotion at 10^-5 M after 48 hrs by SRB assay relative to control
NCI-H226 = assay: Anticancer activity against human NCI-H226 cells assessed as cell growth promotion at 10^-5 M after 48 hrs by SRB assay relative to control
NCI-H23 = assay: Anticancer activity against human NCI-H23 cells assessed as cell growth promotion at 10^-5 M after 48 hrs by SRB assay relative to control
NCI-H322M = assay: Anticancer activity against human NCI-H322M cells assessed as cell growth promotion at 10^-5 M after 48 hrs by SRB assay relative to control
NCI-H460 = assay: Anticancer activity against human NCI-H460 cells assessed as cell growth promotion at 10^-5 M after 48 hrs by SRB assay relative to control
COLO 205 = assay: Anticancer activity against human COLO205 cells assessed as cell growth promotion at 10^-5 M after 48 hrs by SRB assay relative to control
HCC 2998 = assay: Anticancer activity against human HCC2998 cells assessed as cell growth promotion at 10^-5 M after 48 hrs by SRB assay relative to control
HCT-116 = assay: Anticancer activity against human HCT116 cells assessed as cell growth promotion at 10^-5 M after 48 hrs by SRB assay relative to control
HCT-15 = assay: Anticancer activity against human HCT15 cells assessed as cell growth promotion at 10^-5 M after 48 hrs by SRB assay relative to control
HT-29 = assay: Anticancer activity against human HT-29 cells assessed as cell growth promotion at 10^-5 M after 48 hrs by SRB assay relative to control
SW-620 = assay: Anticancer activity against human SW620 cells assessed as cell growth promotion at 10^-5 M after 48 hrs by SRB assay relative to control
[1] = Anticancer activity against human Hs 578T cells assessed as cell growth promotion at 10^-5 M after 48 hrs by SRB assay relative to control
[2] = Anticancer activity against human […] cells assessed as cell growth promotion at 10^-5 M after 48 hrs by SRB assay relative to control

Structure (SMILES) | Activity (SF-268) | Activity (SF-295) | Activity (SF-539) | Activity (U-251) | Activity (LOX IMVI) | Activity (Malme-3M) | Activity (CCRF-CEM) | Activity (SK-MEL-28) | Activity (UACC-257) | Activity (UACC-62) | Activity (IGROV-1) | Activity (OVCAR-3) | Activity (OVCAR-5) | Activity (NCI/ADR-RES) | Activity (786-0) | Activity (CAKI-1) | Activity (SN12C) | Activity (MCF7) | Activity (HL-60(TB)) | Activity (K562) | further results
O=C(O)c1ccc(-n2c(-c3ccco3)nc3ccccc3c2=O)cc1 | 106.85% | 108.58% | 104.2% | 102.8% | 98.82% | 102.96% | 87.86% | 115.08% | 107.43% | 84.67% | 91.67% | 105.38% | 98.22% | 102.28% | 105.17% | 102.24% | 99.34% | 63.47% | 94.52% | 98.25% | Activity (PC-3): 86.25%; Activity (MDA-MB-231): 83.73%; Activity (MDA-MB-468): 101.43%; Activity (SR): 92.85%; Activity (A549): 104.77%; Activity (HOP-62): 107.05%; Activity (NCI-H226): 78.42%; Activity (NCI-H23): 98.82%; Activity (NCI-H322M): 97.61%; Activity (NCI-H460): 95.38%; Activity (COLO 205): 103.97%; Activity (HCC 2998): 120.31%; Activity (HCT-116): 99.69%; Activity (HCT-15): 93.69%; Activity (HT-29): 92%; Activity (SW-620): 106.15%
C(=C\c1nc2ccccc2nc1SCc1nc2ccccc2[nH]1)/c1ccccc1 | 88.12% | 58.32% | 97.75% | 79.81% | 56.83% | 63.63% | 89.58% | 94.52% | 67.72% | 61.37% | 87.44% | 65.02% | 95.41% | 53.22% | 76.68% | 77.88% | 74.42% | 40.3% | 77.83% | 61.44% | Activity (MDA-MB-231): 77.23%; Activity [1]: 90.1%; Activity (MDA-MB-468): 39.93%; Activity [2]: 47.73%; Activity (SR): 83.8%; Activity (A549): 64.03%; Activity (HOP-62): 88.3%; Activity (NCI-H226): 65.68%; Activity (NCI-H23): 52.23%; Activity (NCI-H322M): 86.4%; Activity (NCI-H460): 70.22%; Activity (COLO 205): 75.7%; Activity (HCC 2998): 86.35%; Activity (HCT-116): 35.79%; Activity (HCT-15): 96.13%; Activity (SW-620): 83.03%
O=c1c2ccccc2nc(-c2ccco2)n1O | 106.3% | 117.66% | 95.42% | 110.85% | 107.97% | 122.97% | 98.16% | 109.58% | 112.27% | 92.42% | 103.91% | 114.53% | 100.49% | 112.3% | 104.23% | 102.81% | 98.6% | 103.51% | 95.84% | 105.54% | Activity (PC-3): 91.05%; Activity (MDA-MB-231): 93.48%; Activity (MDA-MB-468): 115.34%; Activity (SR): 94.7%; Activity (A549): 113.82%; Activity (HOP-62): 112.74%; Activity (NCI-H226): 97.88%; Activity (NCI-H23): 105.41%; Activity (NCI-H322M): 97.18%; Activity (NCI-H460): 108.52%; Activity (COLO 205): 107.29%; Activity (HCC 2998): 119.5%; Activity (HCT-116): 105.94%; Activity (HCT-15): 108.36%; Activity (HT-29): 103.19%; Activity (SW-620): 107.69%
